Data reported in ChEMBL document CHEMBL2321664, “L-Aminoacyl-triazine derivatives are isoform-selective PI3Kβ inhibitors that target non-conserved Asp862 of PI3Kβ” (ACS Med Chem Lett, 2013).

Columns and labels:
[1] = molecular target: T1, Phosphatidylinositol 4,5-bisphosphate 3-kinase catalytic subunit beta isoform (Homo sapiens, UniProt P42338); experiment: Inhibition of PI3K-beta (unknown origin) assessed as decrease in ATP consumption using phosphatidylinositol bisphosphate and 10 uM ATP as substrate measured after 60 mins by luminescence assay
T1 sequence (P42338 whole entry, canonical isoform): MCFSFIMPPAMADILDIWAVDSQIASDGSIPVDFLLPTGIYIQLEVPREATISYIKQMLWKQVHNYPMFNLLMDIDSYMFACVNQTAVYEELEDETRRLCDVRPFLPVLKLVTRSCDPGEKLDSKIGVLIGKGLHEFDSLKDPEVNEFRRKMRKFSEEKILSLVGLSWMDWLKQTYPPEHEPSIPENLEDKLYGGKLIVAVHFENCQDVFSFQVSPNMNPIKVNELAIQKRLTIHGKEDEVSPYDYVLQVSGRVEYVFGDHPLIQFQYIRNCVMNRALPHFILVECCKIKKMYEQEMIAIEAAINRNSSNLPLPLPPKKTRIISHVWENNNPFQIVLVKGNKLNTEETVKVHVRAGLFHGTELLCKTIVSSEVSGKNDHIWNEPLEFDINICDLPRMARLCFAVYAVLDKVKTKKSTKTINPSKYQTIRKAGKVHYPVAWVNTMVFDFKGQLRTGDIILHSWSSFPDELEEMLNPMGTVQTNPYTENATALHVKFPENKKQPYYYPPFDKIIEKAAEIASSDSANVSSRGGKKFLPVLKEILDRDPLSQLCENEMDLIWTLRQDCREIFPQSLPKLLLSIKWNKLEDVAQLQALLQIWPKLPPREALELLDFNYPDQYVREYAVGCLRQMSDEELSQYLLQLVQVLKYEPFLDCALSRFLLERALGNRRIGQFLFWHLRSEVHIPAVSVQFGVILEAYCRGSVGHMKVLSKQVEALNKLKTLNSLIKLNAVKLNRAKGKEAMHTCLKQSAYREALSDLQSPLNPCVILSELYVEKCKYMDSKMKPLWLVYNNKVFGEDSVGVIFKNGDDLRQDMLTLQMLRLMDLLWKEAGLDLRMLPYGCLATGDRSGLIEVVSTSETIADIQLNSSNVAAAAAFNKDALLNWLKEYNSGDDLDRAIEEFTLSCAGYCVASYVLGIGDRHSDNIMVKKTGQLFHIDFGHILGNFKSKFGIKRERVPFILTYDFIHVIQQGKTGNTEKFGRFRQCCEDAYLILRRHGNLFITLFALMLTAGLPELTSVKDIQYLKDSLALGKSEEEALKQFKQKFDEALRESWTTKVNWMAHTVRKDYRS

[2] = molecular target: Phosphatidylinositol 4,5-bisphosphate 3-kinase catalytic subunit gamma isoform (Homo sapiens, UniProt P48736); experiment: Inhibition of PI3K-gamma (unknown origin) assessed as decrease in ATP consumption using phosphatidylinositol bisphosphate and 10 uM ATP as substrate measured after 60 mins by luminescence assay
Chain of Phosphatidylinositol 4,5-bisphosphate 3-kinase catalytic subunit gamma isoform (P48736 whole entry, canonical isoform): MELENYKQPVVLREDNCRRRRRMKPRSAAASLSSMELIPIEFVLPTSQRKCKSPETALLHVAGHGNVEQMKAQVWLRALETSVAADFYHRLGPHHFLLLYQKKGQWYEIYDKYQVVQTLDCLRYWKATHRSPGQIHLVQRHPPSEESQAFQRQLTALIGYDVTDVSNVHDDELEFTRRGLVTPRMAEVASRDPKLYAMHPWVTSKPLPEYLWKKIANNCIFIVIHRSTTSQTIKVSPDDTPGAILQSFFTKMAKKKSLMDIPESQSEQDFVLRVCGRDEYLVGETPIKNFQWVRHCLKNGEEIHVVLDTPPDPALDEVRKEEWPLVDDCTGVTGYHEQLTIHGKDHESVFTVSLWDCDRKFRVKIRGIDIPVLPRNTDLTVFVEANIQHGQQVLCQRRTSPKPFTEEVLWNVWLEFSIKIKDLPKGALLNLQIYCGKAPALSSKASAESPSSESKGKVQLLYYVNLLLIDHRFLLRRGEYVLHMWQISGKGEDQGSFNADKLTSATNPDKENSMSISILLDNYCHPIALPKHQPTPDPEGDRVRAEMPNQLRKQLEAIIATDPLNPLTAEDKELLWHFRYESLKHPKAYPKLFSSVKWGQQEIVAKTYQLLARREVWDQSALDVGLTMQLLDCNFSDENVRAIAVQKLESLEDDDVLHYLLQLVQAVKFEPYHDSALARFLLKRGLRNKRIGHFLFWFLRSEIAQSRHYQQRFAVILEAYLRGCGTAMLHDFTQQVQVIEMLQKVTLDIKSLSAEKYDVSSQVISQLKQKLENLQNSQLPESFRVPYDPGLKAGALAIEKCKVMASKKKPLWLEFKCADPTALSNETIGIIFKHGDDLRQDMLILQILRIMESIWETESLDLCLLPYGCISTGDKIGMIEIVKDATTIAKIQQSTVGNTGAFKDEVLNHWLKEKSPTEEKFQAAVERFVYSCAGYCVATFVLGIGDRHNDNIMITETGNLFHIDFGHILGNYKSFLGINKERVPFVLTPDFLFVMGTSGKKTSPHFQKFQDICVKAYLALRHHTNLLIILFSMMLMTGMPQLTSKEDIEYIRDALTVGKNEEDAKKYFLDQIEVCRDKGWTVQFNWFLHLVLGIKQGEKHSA

[3] = molecular target: Phosphatidylinositol 4,5-bisphosphate 3-kinase catalytic subunit alpha isoform (Homo sapiens, UniProt P42336); experiment: Inhibition of PI3K-alpha (unknown origin) assessed as decrease in ATP consumption using phosphatidylinositol bisphosphate and 10 uM ATP as substrate measured after 60 mins by luminescence assay
Chain of Phosphatidylinositol 4,5-bisphosphate 3-kinase catalytic subunit alpha isoform (P42336 whole entry, canonical isoform): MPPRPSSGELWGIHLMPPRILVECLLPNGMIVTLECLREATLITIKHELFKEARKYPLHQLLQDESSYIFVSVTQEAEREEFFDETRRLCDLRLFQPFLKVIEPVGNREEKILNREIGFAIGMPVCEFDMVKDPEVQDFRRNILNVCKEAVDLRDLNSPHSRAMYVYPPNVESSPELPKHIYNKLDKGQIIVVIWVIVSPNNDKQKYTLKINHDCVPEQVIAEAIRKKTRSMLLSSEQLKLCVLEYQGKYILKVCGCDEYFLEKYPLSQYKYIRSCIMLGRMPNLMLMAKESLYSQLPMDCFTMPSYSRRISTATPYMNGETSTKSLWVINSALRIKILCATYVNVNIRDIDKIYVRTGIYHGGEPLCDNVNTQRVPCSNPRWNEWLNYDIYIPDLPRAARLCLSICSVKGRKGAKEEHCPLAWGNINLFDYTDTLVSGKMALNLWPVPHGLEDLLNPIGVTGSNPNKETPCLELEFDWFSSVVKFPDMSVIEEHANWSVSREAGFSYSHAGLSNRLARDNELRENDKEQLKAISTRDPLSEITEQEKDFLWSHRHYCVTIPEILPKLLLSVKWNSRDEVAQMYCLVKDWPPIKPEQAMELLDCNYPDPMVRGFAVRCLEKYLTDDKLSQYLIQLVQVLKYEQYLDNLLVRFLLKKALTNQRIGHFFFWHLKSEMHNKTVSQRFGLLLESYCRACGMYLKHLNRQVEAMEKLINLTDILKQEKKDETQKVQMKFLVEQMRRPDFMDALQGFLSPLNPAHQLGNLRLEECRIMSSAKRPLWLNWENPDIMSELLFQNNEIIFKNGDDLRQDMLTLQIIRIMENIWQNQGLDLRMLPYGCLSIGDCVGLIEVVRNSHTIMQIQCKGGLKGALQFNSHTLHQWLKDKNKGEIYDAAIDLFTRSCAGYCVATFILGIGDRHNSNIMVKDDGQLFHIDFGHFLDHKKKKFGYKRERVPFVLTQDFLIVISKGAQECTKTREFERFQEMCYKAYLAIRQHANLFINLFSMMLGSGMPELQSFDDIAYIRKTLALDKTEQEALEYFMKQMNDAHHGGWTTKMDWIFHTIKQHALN

[4] = molecular target: T2, Phosphatidylinositol 4,5-bisphosphate 3-kinase catalytic subunit delta isoform (Homo sapiens, UniProt O00329); experiment: Inhibition of PI3K-delta (unknown origin) assessed as decrease in ATP consumption using phosphatidylinositol bisphosphate and 10 uM ATP as substrate measured after 60 mins by luminescence assay
T2 sequence (O00329 whole entry): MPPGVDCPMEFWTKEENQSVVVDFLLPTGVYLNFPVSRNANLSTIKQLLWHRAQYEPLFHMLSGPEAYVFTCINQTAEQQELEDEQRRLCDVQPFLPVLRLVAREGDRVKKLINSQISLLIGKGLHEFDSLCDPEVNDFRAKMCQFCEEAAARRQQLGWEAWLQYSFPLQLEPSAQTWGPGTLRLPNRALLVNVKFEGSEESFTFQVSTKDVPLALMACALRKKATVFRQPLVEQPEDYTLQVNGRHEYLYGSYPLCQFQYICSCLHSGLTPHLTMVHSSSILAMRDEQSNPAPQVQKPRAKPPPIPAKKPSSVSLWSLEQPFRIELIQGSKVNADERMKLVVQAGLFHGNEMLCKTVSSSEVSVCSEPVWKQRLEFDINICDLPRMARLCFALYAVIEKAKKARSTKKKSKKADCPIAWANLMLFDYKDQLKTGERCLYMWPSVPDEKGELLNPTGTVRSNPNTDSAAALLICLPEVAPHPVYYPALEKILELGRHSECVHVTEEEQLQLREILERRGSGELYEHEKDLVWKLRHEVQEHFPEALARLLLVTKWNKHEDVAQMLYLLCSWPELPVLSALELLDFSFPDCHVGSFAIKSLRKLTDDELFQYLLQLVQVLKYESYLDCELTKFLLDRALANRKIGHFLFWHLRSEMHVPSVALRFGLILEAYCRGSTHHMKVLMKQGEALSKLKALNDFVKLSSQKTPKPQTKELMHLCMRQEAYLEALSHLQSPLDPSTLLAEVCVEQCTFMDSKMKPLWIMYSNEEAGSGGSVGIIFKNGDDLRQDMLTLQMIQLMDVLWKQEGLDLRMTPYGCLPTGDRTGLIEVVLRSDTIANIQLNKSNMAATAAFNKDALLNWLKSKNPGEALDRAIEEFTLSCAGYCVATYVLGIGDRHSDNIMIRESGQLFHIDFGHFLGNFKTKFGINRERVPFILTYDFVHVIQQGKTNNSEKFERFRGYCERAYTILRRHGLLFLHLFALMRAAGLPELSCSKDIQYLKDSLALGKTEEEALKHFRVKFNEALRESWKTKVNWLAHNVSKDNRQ

[5] = molecular target: Phosphatidylinositol 4,5-bisphosphate 3-kinase catalytic subunit beta isoform (Homo sapiens, UniProt P42338, D862Q); experiment: Inhibition of recombinant PI3K-beta D862Q mutant (unknown origin) expressed in baculovirus infected Sf21 cells assessed as decrease in ATP consumption using phosphatidylinositol bisphosphate and 100 uM ATP as substrate measured after 60 mins by luminescence assay
Chain of Phosphatidylinositol 4,5-bisphosphate 3-kinase catalytic subunit beta isoform (Homo sapiens, UniProt P42338, D862Q) (P42338 whole entry D862Q, canonical isoform): as the sequence (P42338 whole entry, canonical isoform) above, with D862Q counted along it
Method in brief: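 Kinase-Glo luminescent read-out of kinase activity with 100 μM ATP. Run alongside the wild-type PI3Kβ enzyme and the wild-type and reciprocal-mutant PI3Kα enzymes. IC50 values are means of at least two duplicate experiments.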

[6] = molecular target: T1, Phosphatidylinositol 4,5-bisphosphate 3-kinase catalytic subunit beta isoform; experiment: Inhibition of wild type PI3K-beta (unknown origin) assessed as decrease in ATP consumption using phosphatidylinositol bisphosphate and 100 uM ATP as substrate measured after 60 mins by luminescence assay
Method in brief: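 Kinase-Glo read-out with 100 μM ATP, run alongside the D862Q mutant and the wild-type and reciprocal-mutant PI3Kα forms. IC50 is the mean of at least two duplicate experiments.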

[7] = molecular target: RAC-alpha serine/threonine-protein kinase (Homo sapiens, UniProt P31749); experiment: Inhibition of IGF-1 induced Akt phosphorylation in PTEN-deficient human MDA-MB-468 cells pretreated for 2 hrs before IGF1 induction measured after 15 mins by Western blot analysis; format: cell-based
Chain of RAC-alpha serine/threonine-protein kinase (P31749 whole entry): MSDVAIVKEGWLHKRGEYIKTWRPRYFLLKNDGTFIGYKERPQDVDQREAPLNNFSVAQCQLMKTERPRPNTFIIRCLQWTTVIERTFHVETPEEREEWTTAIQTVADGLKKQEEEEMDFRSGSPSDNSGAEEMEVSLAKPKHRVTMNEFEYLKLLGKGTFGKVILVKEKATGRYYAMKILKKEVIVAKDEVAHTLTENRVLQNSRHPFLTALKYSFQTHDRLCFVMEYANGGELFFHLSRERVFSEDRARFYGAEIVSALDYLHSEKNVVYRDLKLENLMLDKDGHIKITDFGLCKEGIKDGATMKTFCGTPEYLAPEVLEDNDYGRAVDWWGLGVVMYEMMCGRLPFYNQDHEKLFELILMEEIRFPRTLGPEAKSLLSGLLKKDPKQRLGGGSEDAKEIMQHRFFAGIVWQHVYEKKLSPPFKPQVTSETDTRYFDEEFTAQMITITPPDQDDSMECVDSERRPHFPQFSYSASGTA

Row | Structure (SMILES) | IC50 [1] | IC50 [2] | IC50 [3] | IC50 [4] | IC50 [5] | IC50 [6] | IC50 [7] | inhibition [7]
1 | CN[C@@H](C)C(=O)N1CCN(c2nc(N3CCOCC3)nc(-n3c(C(F)F)nc4ccccc43)n2)CC1 | 0.26 µM | 8 µM | 1.5 µM | 0.29 µM | – | – | – | –
2 | NCCCC[C@H](N)C(=O)N1CCN(c2nc(N3CCOCC3)nc(-n3c(C(F)F)nc4ccccc43)n2)CC1 | 0.05 µM | > 10 µM | 2.3 µM | 0.67 µM | – | – | – | –
3 | CC[C@H](C)[C@H](N)C(=O)N1CCN(c2nc(N3CCOCC3)nc(-n3c(C(F)F)nc4ccccc43)n2)CC1 | 0.067 µM | > 10 µM | – | 1 µM | 1.4 µM | 0.14 µM | – | –
4 | NCC(=O)N1CCN(c2nc(N3CCOCC3)nc(-n3c(C(F)F)nc4ccccc43)n2)CC1 | 0.035 µM | 9.9 µM | 1.5 µM | 0.11 µM | – | – | – | –
5 | N[C@@H](Cc1ccccc1)C(=O)N1CCN(c2nc(N3CCOCC3)nc(-n3c(C(F)F)nc4ccccc43)n2)CC1 | 0.063 µM | – | – | 2.2 µM | 6 µM | 0.074 µM | < 0.01 µM | Dose-dependent effect
6 | CN(C)CC(=O)N1CCN(c2nc(N3CCOCC3)nc(-n3c(C(F)F)nc4ccccc43)n2)CC1 | 2.4 µM | > 10 µM | 1.6 µM | 0.33 µM | – | – | – | –
7 | C[C@H](N)C(=O)N1CCN(c2nc(N3CCOCC3)nc(-n3c(C(F)F)nc4ccccc43)n2)CC1 | 0.031 µM | – | – | 0.49 µM | 0.89 µM | 0.062 µM | – | –
8 | N[C@H](Cc1ccccc1)C(=O)N1CCN(c2nc(N3CCOCC3)nc(-n3c(C(F)F)nc4ccccc43)n2)CC1 | > 10 µM | > 10 µM | – | 3.6 µM | – | – | – | –
9 | C[C@@H](N)C(=O)N1CCN(c2nc(N3CCOCC3)nc(-n3c(C(F)F)nc4ccccc43)n2)CC1 | 1 µM | 2 µM | – | 0.07 µM | – | – | – | –
10 | N[C@@H](Cc1ccc(O)cc1)C(=O)N1CCN(c2nc(N3CCOCC3)nc(-n3c(C(F)F)nc4ccccc43)n2)CC1 | 0.22 µM | > 10 µM | 3.3 µM | 1.2 µM | – | – | – | –
11 | CC(=O)NCC(=O)N1CCN(c2nc(N3CCOCC3)nc(-n3c(C(F)F)nc4ccccc43)n2)CC1 | 0.054 µM | 0.38 µM | 0.042 µM | 0.026 µM | – | – | – | –
12 | NCCC(=O)N1CCN(c2nc(N3CCOCC3)nc(-n3c(C(F)F)nc4ccccc43)n2)CC1 | 0.098 µM | 3.9 µM | 0.72 µM | 0.058 µM | – | – | – | –
13 | O=C([C@@H]1CCCN1)N1CCN(c2nc(N3CCOCC3)nc(-n3c(C(F)F)nc4ccccc43)n2)CC1 | 0.026 µM | > 10 µM | 2.2 µM | 0.39 µM | – | – | – | –
